ChEMBL document CHEMBL3392964, “Design, synthesis, and evaluation of novel imidazo[1,2-a][1,3,5]triazines and their derivatives as focal adhesion kinase inhibitors with antitumor activity” (J Med Chem, 2015)
Activity calls are given as the source filed them. The rule behind the calls is not given here.

Assays:
[1] = molecular target: Focal adhesion kinase 1 (Homo sapiens, UniProt Q05397); experiment: Inhibition of FAK (unknown origin) using ULight-poly GT as substrate after 1.6 hrs by TR-FRET assay
[2] = Antiproliferative activity against human U87MG cells after 48 hrs by WST-1 assay; type: functional, cell-based, U-87MG ATCC; details: U-87 MG
Method in brief: (§1)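 Exponentially growing cells in DMEM/10% FBS seeded at 5 × 10^3 per well, left overnight, then exposed 48 h to compounds diluted from DMSO; WST-1 added for 2 h, absorbance at 450 nm (reference 620 nm); viability as ratio to DMSO controls; three independent experiments, triplicate points; IC50 by nonlinear regression (log inhibitor vs normalized response, variable slope).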

[3] = Antiproliferative activity against human HCT116 cells after 48 hrs by WST-1 assay; type: functional, cell-based; details: HCT-116, 48 h; method in brief: as §1
[4] = system: MDA-MB-231; experiment: Antiproliferative activity against human MDA-MB-231 cells after 48 hrs by WST-1 assay; type: functional, cell-based; details: MDA-MB-231, 48 h; method in brief: as §1
[5] = Antiproliferative activity against human PC3 cells after 48 hrs by WST-1 assay; type: functional, cell-based; details: PC-3, 48 h; method in brief: as §1
[6] = (§2) Inhibition of colony formation in human U87MG cells after 2 weeks by crystal violet staining-based assay; type: functional, cell-based, U-87MG ATCC; details: U-87 MG, 336 h
Method in brief: (§3)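 Seeding: 250 cells per well for HCT-116, 300 for U87MG, MDA-MB-231 and PC-3; incubated overnight, then exposed to a range of concentrations for 2 weeks. Fixed in 4% paraformaldehyde 30 min at room temperature, stained with 0.1% crystal violet. Colonies over 50 cells counted; colony formation rate calculated; IC50 by nonlinear regression.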

[7] = (§4) Inhibition of colony formation in human HCT116 cells after 2 weeks by crystal violet staining-based assay; type: functional, cell-based; details: HCT-116, 336 h; method in brief: as §3
[8] = system: MDA-MB-231; experiment: Inhibition of colony formation in human MDA-MB-231 cells after 2 weeks by crystal violet staining-based assay; type: functional, cell-based; details: for IC50: MDA-MB-231, 336 h; method in brief: as §3
[9] = (§5) Inhibition of colony formation in human PC3 cells after 2 weeks by crystal violet staining-based assay; type: functional, cell-based; details: PC-3, 336 h; method in brief: as §3
[10] = system: U-87 MG; experiment: Reduction of cell adherence in human U87MG cells after 30 mins by toluidine blue staining-based […]; type: functional; details: U-87MG ATCC
Method in brief: (§6)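 U87-MG cells grown in 10% serum, trypsinised, diluted to 100 000 cells/mL in 10% serum medium, then treated 30 min with compound or DMSO. 20 000 cells per well allowed to attach 1 h. Fixed in 4% paraformaldehyde 30 min, stained with 0.1% toluidine blue in 4% PFA 30 min, washed, OD read at 620 nm for attached cells.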

[11] = system: U-87MG ATCC; experiment: Antimigratory activity in human U87MG cells at 4 uM […] by transwell membrane assay; type: functional, cell-based
[12] = system: U-87MG ATCC; experiment: Antimigratory activity in human U87MG cells after 30 mins by boyden chamber assay; type: functional, cell-based
[13] = system: U-87MG ATCC; experiment: as §2; type: functional, cell-based; method in brief: as §3
[14] = system: HCT-116; experiment: as §4; type: functional, cell-based; method in brief: as §3
[15] = system: PC-3; experiment: as §5; type: functional, cell-based; method in brief: as §3
[16] = system: U-87MG ATCC; experiment: Antimigratory activity in human U87MG cells at 2 uM […] by transwell membrane assay; type: functional, cell-based
[17] = system: U-87 MG; experiment: Induction of apoptosis in human U87MG cells assessed as early apoptotic cells at 0.3 uM after 24 hrs by Annexin V-PE/7-AAD staining-based FACS analysis (reference value: 0.691%); type: functional, U-87MG ATCC
[18] = system: U-87 MG; experiment: Induction of apoptosis in human U87MG cells assessed as late apoptotic cells at 0.3 uM after 24 hrs by Annexin V-PE/7-AAD staining-based FACS analysis (reference value: 1.59%); type: functional, U-87MG ATCC
[19] = system: U-87 MG; experiment: Induction of apoptosis in human U87MG cells assessed as necrotic cells at 0.3 uM after 24 hrs by Annexin V-PE/7-AAD staining-based FACS analysis (reference value: 1.06%); type: functional, U-87MG ATCC
[20] = system: U-87 MG; experiment: Induction of apoptosis in human U87MG cells assessed as viable cells at 0.3 uM after 24 hrs by Annexin V-PE/7-AAD staining-based FACS analysis (reference value: 96.7%); type: functional, U-87MG ATCC; details: read-out: Activity
[21] = system: HCT-116; experiment: Induction of apoptosis in human HCT116 cells assessed as early apoptotic cells at 0.4 uM after 24 hrs by Annexin V-PE/7-AAD staining-based FACS analysis (reference value: 4.68%); type: functional
[22] = system: HCT-116; experiment: Induction of apoptosis in human HCT116 cells assessed as late apoptotic cells at 0.4 uM after 24 hrs by Annexin V-PE/7-AAD staining-based FACS analysis (reference value: 1.22%); type: functional
[23] = system: HCT-116; experiment: Induction of apoptosis in human HCT116 cells assessed as necrotic cells at 0.4 uM after 24 hrs by Annexin V-PE/7-AAD staining-based FACS analysis (reference value: 0.885%); type: functional
[24] = system: HCT-116; experiment: Induction of apoptosis in human HCT116 cells assessed as viable cells at 0.4 uM after 24 hrs by Annexin V-PE/7-AAD staining-based FACS analysis (reference value: 93.2%); type: functional; details: HCT-116, 24 h, read-out: Activity
[25] = system: HCT-116; experiment: Induction of apoptosis in human HCT116 cells at < 0.4 uM after 24 hrs by Annexin V-PE/7-AAD staining-based FACS analysis; type: functional, cell-based
[26] = Cell cycle arrest in human HCT116 cells assessed as accumulation at G0/G1 phase at 0.4 uM after 24 hrs by propidium iodide staining-based flow cytometry (reference value: 63.8%); type: functional; details: HCT-116
Method in brief: (§7)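 Cells plated at 10^5 per well, left overnight, then exposed 24 h to compound or vehicle; stained 15 min at 37 °C with propidium iodide/Triton buffer; DNA content by flow cytometry, phase distribution fitted by Dean–Jett–Fox; HCT-116 at 0.3–0.5 μM, U87-MG at 0.3–3 μM; significance by unpaired Student's t test; one representative experiment.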

[27] = Cell cycle arrest in human HCT116 cells assessed as accumulation at S phase at 0.4 uM after 24 hrs by propidium iodide staining-based flow cytometry (reference value: 17.7%); type: functional; details: HCT-116; method in brief: as §7
[28] = Cell cycle arrest in human HCT116 cells assessed as accumulation at G2/M phase at 0.4 uM after 24 hrs by propidium iodide staining-based flow cytometry (reference value: 14.6%); type: functional; details: HCT-116; method in brief: as §7
[29] = Cell cycle arrest in human U87MG cells at < 0.3 uM after 24 hrs by propidium iodide staining-based flow cytometry; type: functional; details: U-87MG ATCC; method in brief: as §7
[30] = Cell cycle arrest in human HCT116 cells at < 0.4 uM after 24 hrs by propidium iodide staining-based flow cytometry; type: functional; details: HCT-116; method in brief: as §7
[31] = system: U-87 MG; experiment: Reduction of cell adherence in human U87MG cells at 0.5 uM after 30 mins by toluidine blue staining-based […]; type: functional, U-87MG ATCC; set-up: scale not given: the % may be the effect or the level left; method in brief: as §6
[32] = Antimigratory activity in human U87MG cells at 0.4 uM […] by transwell membrane assay; type: functional, U-87MG ATCC
[33] = Antiinvasive activity in human U87MG cells after 24 hrs by matrigel assay; type: functional, U-87MG ATCC
Method in brief: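 U-87MG pre-exposed 24 h to compound or DMSO in 3% FBS, then 4 × 10^4 cells seeded in upper chamber of impedance-based CIM-16 plate (8 μm pore membrane) coated with Matrigel/collagen; lower chamber 10% FBS; cell index monitored at 37 °C, 5% CO2 for 12 h; slope (1/h) over set interval, DMSO slope set to 100; duplicate wells, repeated twice.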

[34] = system: U-87MG ATCC; experiment: Antiinvasive activity in human U87MG cells after 30 mins by boyden chamber assay; type: functional, cell-based

Sequence of Focal adhesion kinase 1 (Q05397 whole entry): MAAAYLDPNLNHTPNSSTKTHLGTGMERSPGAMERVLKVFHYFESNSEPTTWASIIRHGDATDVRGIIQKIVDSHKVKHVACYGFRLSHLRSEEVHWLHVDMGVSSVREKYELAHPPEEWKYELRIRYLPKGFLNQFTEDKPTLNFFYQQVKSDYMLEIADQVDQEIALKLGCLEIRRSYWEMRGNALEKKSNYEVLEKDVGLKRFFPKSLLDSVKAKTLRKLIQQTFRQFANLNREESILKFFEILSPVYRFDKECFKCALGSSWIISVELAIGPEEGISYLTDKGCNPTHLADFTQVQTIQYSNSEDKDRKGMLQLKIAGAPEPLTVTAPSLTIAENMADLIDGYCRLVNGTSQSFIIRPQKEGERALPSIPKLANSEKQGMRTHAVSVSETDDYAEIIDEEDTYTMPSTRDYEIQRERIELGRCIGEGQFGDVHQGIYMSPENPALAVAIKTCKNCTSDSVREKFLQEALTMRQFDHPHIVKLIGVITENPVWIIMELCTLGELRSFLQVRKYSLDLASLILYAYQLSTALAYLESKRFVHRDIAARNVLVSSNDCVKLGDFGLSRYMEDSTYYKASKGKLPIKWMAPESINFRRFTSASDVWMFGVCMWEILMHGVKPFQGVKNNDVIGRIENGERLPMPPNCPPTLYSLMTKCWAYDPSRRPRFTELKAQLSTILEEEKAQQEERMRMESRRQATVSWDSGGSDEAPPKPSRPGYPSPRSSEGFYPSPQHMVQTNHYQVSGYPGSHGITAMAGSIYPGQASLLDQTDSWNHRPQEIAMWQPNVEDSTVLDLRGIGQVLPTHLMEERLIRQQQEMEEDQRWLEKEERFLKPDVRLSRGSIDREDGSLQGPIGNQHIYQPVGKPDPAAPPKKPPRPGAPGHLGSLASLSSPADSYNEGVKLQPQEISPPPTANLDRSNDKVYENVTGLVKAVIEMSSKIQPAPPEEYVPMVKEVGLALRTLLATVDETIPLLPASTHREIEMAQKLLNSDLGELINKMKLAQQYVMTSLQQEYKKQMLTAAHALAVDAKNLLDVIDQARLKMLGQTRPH

## COC(=O)c1cccc(Nc2nc(Nc3cc(OC)c(OC)c(OC)c3)nc3nccn23)c1
[1]
  IC50: 870 nM

## COc1cc(NC2=Nc3nccn3C(Cc3ccccc3NC(C)=O)N2)cc(OC)c1OC (stereo not drawn)
[1]
  IC50: 8910 nM

## CNC(=O)c1ccccc1Nc1nc(Nc2ccc(C#N)cc2)nc2nccn12
[1]
  IC50: 710 nM

## CNC(=O)c1ccccc1Nc1nc(Nc2cc(OC)c(OC)c(OC)c2)nc2nccn12
[2]
  IC50: 4200 nM
[3]
  IC50: 950 nM
[4]
  IC50: > 10000 nM
[5]
  IC50: 350 nM
[6]
  IC50: 220 nM
[7]
  IC50: 760 nM
[8]
  IC50: 3900 nM
[9]
  IC50: 990 nM
[1]
  IC50: 230 nM
[10]
  Activity: Dose-dependent effect
[11]
  Activity: Active
[12]
  Activity: Dose-dependent effect

## CNC(=O)c1ccccc1Nc1nc(Nc2ccc(N3CCOCC3)cc2OC)nc2nccn12
[2]
  IC50: 2310 nM
[3]
  IC50: 340 nM
[4]
  IC50: > 10000 nM
[5]
  IC50: 270 nM
[6]
  IC50: 1400 nM
[13]
  inhibition: Dose-dependent effect
[7]
  IC50: 20 nM
[14]
  inhibition: Dose-dependent effect
[8]
  inhibition: Dose-dependent effect
  IC50: > 10000 nM
[9]
  IC50: 630 nM
[15]
  inhibition: Dose-dependent effect
[1]
  IC50: 330 nM
[10]
  Activity: Dose-dependent effect
[16]
  Activity: Active
[12]
  Activity: Dose-dependent effect

## COC(=O)c1ccccc1Nc1nc(Nc2ccc(CN)cc2)nc2nccn12
[1]
  IC50: 240 nM

## CNC(=O)c1ccccc1Nc1nc(Nc2ccc(CN)cc2)nc2nccn12
[2]
  IC50: 370 nM
[3]
  IC50: 310 nM
[4]
  IC50: 1080 nM
[5]
  IC50: 1270 nM
[6]
  IC50: 220 nM
[13]
  inhibition: Dose-dependent effect
[7]
  IC50: 120 nM
[14]
  inhibition: Dose-dependent effect
[8]
  inhibition: Dose-dependent effect
  IC50: 520 nM
[9]
  IC50: 1400 nM
[15]
  inhibition: Dose-dependent effect
[17]
  Activity: 1.37%
[18]
  Activity: 0.755%
[19]
  Activity: 1.26%
[20]
  viability at 0.3 µM: 96.6%
[21]
  Activity: 4.24%
[22]
  Activity: 4.06%
[23]
  Activity: 3.03%
[24]
  viability at 0.4 µM: 88.7%
[1]
  IC50: 120 nM
[25]
  Activity: inactive
[26]
  Activity: 24.4%
[27]
  Activity: 12.8%
[28]
  Activity: 61%
[29]
  Activity: Active
[30]
  Activity: Active
[10]
  Activity: Dose-dependent effect
[31]
  Activity: 50%
[32]
  Activity: 66.4%
[12]
  Activity: Dose-dependent effect
[33]
  Activity: 50%
[34]
  Activity: Dose-dependent effect

## CS(=O)(=O)Nc1ccccc1Nc1nc(Nc2ccc(C#N)cc2)nc2nccn12
[1]
  IC50: 920 nM

## COC(=O)c1cccc(Nc2nc(Nc3cc(OC)c(OC)c(OC)c3)n3ccnc3n2)c1
[1]
  IC50: 1200 nM

## CNC(=O)c1ccccc1Cc1nc(Nc2cc(OC)c(OC)c(OC)c2)nc2nccn12
[1]
  IC50: 180 nM

## C=COC(=O)NCc1ccc(Nc2nc(Nc3ccccc3C(=O)OC)nc3nccn23)cc1
[1]
  IC50: 1050 nM

## C=COC(=O)NCc1ccc(Nc2nc(Nc3ccccc3C(=O)NC)nc3nccn23)cc1
[1]
  IC50: 880 nM

## COC(=O)c1ccccc1Nc1nc(Nc2ccc(N3CCOCC3)cc2OC)nc2nccn12
[1]
  IC50: 370 nM

## CNC(=O)c1ccccc1Nc1nc(Nc2ccc(C#N)cc2)n2ccnc2n1
[1]
  IC50: 1120 nM

## COc1cc(Nc2nc(Cc3ccccc3NS(C)(=O)=O)nc3nccn23)cc(OC)c1OC
[1]
  IC50: 840 nM

## CS(=O)(=O)Nc1ccccc1Nc1nc(Nc2ccc(C#N)cc2)n2ccnc2n1
[1]
  IC50: 1730 nM

## COC(=O)c1ccccc1Nc1nc(Nc2ccc(N3CCOCC3)cc2OC)n2ccnc2n1
[1]
  IC50: 570 nM

## CNC(=O)c1ccccc1Nc1nc(Nc2ccc(CN)cc2)n2ccnc2n1
[1]
  IC50: 220 nM

## C=COC(=O)NCc1ccc(Nc2nc(Nc3ccccc3C(=O)OC)n3ccnc3n2)cc1
[1]
  IC50: 500 nM

## CNC(=O)c1ccccc1Nc1nc(Nc2ccc(N3CCOCC3)cc2OC)n2ccnc2n1
[1]
  IC50: 510 nM

## COC(=O)c1ccccc1Nc1nc(Nc2ccc(CN)cc2)n2ccnc2n1
[1]
  IC50: 280 nM

## COC(=O)c1ccccc1Nc1nc(Nc2cc(OC)c(OC)c(OC)c2)n2ccnc2n1
[1]
  IC50: 570 nM

## COC(=O)c1ccccc1Cc1nc(Nc2cc(OC)c(OC)c(OC)c2)nc2nccn12
[1]
  IC50: 370 nM

## COC(=O)c1ccccc1Nc1nc(Nc2cc(OC)c(OC)c(OC)c2)nc2nccn12
[1]
  IC50: 280 nM

## CNC(=O)c1ccccc1Nc1nc(Nc2cc(OC)c(OC)c(OC)c2)n2ccnc2n1
[1]
  IC50: 310 nM
